Assay [1] deals with T1, Polyunsaturated fatty acid 5-lipoxygenase (Homo sapiens) (UniProt P09917).
T1 sequence (whole entry): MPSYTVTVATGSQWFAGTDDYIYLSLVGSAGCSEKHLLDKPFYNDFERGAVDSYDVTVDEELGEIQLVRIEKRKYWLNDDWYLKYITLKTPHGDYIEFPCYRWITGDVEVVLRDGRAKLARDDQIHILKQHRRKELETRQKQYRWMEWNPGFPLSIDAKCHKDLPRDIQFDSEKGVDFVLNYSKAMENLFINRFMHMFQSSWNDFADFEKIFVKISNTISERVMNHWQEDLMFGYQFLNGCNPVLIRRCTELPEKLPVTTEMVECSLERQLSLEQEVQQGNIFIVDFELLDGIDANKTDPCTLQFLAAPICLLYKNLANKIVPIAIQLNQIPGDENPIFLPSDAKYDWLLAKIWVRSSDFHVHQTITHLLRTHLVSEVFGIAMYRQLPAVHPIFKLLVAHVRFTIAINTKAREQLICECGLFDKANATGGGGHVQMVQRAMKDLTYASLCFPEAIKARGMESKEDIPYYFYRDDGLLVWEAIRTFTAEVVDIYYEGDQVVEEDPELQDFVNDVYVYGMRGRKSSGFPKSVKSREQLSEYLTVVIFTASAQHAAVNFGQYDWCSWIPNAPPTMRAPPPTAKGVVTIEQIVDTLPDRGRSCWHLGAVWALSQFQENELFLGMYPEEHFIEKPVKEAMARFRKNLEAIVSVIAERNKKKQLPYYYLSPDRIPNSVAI
In words: Inhibition of 5-LO in human neutrophils assessed as product formation at 3 uM by cell-intact assay relative to control in presence of 2.5 uM A23187 ionophore; values are per cent of control.

Assay [2] has as its target T1, Polyunsaturated fatty acid 5-lipoxygenase (Homo sapiens). The assay is described as follows: Inhibition of human recombinant 5-LO assessed as product formation at 3 uM by cell-free assay relative to control; values are per cent of control.
The target in assay [3] is T2, Polyunsaturated fatty acid 5-lipoxygenase (Homo sapiens, UniProt P09917).
T2 sequence (P09917 whole entry): T1 sequence (whole entry)
The assay is described as follows: Inhibition of human recombinant 5-LO assessed as product formation by cell-free assay relative to control. The gist of the method:
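Partially purified human recombinant 5-LO (ATP-agarose eluate, 0.5–2 μg) in PBS-EDTA with 1 mM ATP. Preincubated with vehicle or compound 10 min at 4 °C, prewarmed 30 s at 37 °C, then started with 2 mM CaCl2 and 20 μM AA. Products analysed by HPLC. Means ± SE, n = 3 or 4; IC50 by sigmoidal variable-slope fit.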

Assay [4] concerns the target T2, Polyunsaturated fatty acid 5-lipoxygenase. The assay is described as follows: Inhibition of 5-LO in human neutrophils assessed as product formation by cell-intact assay relative to control in presence of 20 uM A23187/AA ionophore. In outline:
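Intact human neutrophils, 5 × 10^6 cells/mL, stimulated with 2.5 μM A23187 plus 20 μM exogenous AA. 5-LO products quantified by HPLC or UPLC–MS/MS relative to vehicle control. IC50 from sigmoidal variable-slope fit, means ± SE, n = 3.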

Assay [5] has the same target. The assay is described as follows: Inhibition of 5-LO in human neutrophils assessed as product formation by cell-intact assay relative to control in presence of 2.5 uM A23187 ionophore. The gist of the method: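 Intact human neutrophils, 5 × 10^6 cells/mL, stimulated with 2.5 μM A23187. 5-LO products analysed by HPLC or UPLC–MS/MS and expressed relative to DMSO vehicle control. Means ± SE, n = 3 or 4; IC50 from sigmoidal variable-slope fit.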

The test system of assay [6] is SH-SY5Y. The assay is described as follows: Anticancer activity against human SH-SY5Y cells assessed as reduction in cell viability. Format: functional, cell-based.
Assay [7] addresses T3, Prostaglandin E synthase (Homo sapiens) (UniProt O14684).
T3 sequence (whole entry): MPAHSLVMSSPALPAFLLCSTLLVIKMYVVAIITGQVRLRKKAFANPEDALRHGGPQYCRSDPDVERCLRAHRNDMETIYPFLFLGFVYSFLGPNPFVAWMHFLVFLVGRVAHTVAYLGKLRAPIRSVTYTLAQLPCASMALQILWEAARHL
The assay is described as follows: Inhibition of human mPGES1 from human A549 cells assessed as PGE2 at 10 uM after 15 mins by HPLC. It counts as cell-based. The gist of the method: (§1)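 Enzyme (ovine COX-1) or A549 microsomal preparation (human mPGES-1) given compound or reference inhibitor 10 min before reaction start. Activity expressed as % of 0.1% DMSO vehicle control, read-outs 12-HHT (COX-1) and PGE2 (mPGES-1). Means ± SE, n = 3.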

The target in assay [8] is T4, Prostaglandin G/H synthase 1 (Ovis aries) (UniProt P05979).
T4 sequence (whole entry): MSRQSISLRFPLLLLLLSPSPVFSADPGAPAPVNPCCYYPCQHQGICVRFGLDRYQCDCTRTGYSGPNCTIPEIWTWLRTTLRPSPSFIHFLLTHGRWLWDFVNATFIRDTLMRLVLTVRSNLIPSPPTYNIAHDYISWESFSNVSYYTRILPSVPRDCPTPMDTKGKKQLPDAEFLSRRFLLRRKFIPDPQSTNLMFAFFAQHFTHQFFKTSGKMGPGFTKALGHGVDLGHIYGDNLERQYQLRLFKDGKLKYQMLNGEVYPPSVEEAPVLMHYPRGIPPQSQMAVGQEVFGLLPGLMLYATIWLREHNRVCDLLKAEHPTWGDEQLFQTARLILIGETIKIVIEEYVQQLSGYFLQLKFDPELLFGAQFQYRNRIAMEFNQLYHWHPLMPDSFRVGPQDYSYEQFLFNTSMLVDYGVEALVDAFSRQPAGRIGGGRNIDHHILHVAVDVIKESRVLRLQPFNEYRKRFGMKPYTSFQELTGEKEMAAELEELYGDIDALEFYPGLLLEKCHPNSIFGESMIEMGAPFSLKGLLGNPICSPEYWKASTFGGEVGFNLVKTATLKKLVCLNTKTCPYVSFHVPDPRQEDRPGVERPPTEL
In words: Inhibition of ovine COX1 using arachidonic acid at 10 uM after 5 mins by HPLC analysis. The gist of the method:
as §1

The target in assay [9] is T1, Polyunsaturated fatty acid 5-lipoxygenase (Homo sapiens). The assay is described as follows: Binding affinity to human recombinant 5-LO ATP-bindng site using ATP-agaarose column in S40 fraction of Escherichia coli. The gist of the method: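 E. coli S40 fraction (40,000 × g supernatant) bound to ATP-agarose for 10 min at 4 °C. Pellets washed 3× with PBS-1 mM EDTA, then exposed to vehicle (0.1% DMSO) or compound for 30 min at 4 °C. Eluates and pellet-bound 5-LO resolved by SDS-PAGE and Western blot. Representative of three experiments.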

Assay [10] can be described thus: Inhibition of pig brain GSK3 using YRRAAVPPSPSLSRHSSPHQSpEDEEE substrate by cell-free assay. Also noted: species or system Sus scrofa.

These results are taken from ChEMBL document CHEMBL3259773, “Indirubin core structure of glycogen synthase kinase-3 inhibitors as novel chemotype for intervention with 5-lipoxygenase” (J Med Chem, 2014).

Active and inactive are the calls of the source. No cut-off for these calls is given here.

What is called residual activity is the signal under treatment as a percentage of the control signal. For the compound `COC(=O)c1ccc2c(c1)C(=N\O)/C(=C1/C(=O)Nc3c(Br)cccc31)N2`, the residual activity in [1] turned out to be 99.1%; in assay [2], 72.8%.
The matching figures for `O=C1Nc2c(cccc2C(F)(F)F)/C1=C1/Nc2ccccc2/C1=N\O`: 92.6% and 68%.
By IC50 is commonly meant the point on the concentration scale where inhibition reaches its midpoint. Consider `O=C1Nc2ccc(Br)cc2/C1=C1/Nc2ccccc2/C1=N\O` [INDIRUBIN 2], for which the IC50 in assay [3] turned out to be 5.6 µM; in assay [4], 3.3 µM; in [5], 2.6 µM. Also, the values for the residual activity in assay [1] and in [2] were 51.1% and 62.3%, respectively.
For the compound `O=C1Nc2cc(Br)ccc2/C1=C1/Nc2ccccc2/C1=N\OCCN1CCOCC1`, the values for the residual activity in assay [1] and in assay [2] were 62.7% and 60.3%, respectively.
Turning to `O=C1Nc2c(Cl)cccc2/C1=C1/Nc2ccccc2/C1=N\O`, the 50% inhibitory concentration (IC50) was 4.9 µM in assay [3], 3.1 µM in assay [4] and 4.9 µM in assay [5]. Also, the residual activity is 67.4% in [1] and 65.8% in [2].
As for `O=C1Nc2c(Br)cccc2/C1=C1/Nc2ccccc2C1=O`, the residual activity in [1] came out at 110%; in [2], 85.4%.
What is called EC50 is the concentration at which the effect is half-maximal. Take `O=C1Nc2c(Br)cccc2/C1=C1/Nc2ccccc2/C1=N\O`: the IC50 in [3] turned out to be 5.8 µM; in assay [4], 3.6 µM; in [5], 1.7 µM. Also, the residual activity in assay [1] came out at 43%; in assay [2] it was 68.9%. Also, the concentration giving a half-maximal response (EC50) in assay [6] came out at 8 µM.
On to `O=C1Nc2c(Br)cccc2/C1=C1/Nc2cc(C(=O)O)ccc2/C1=N\O`, for which the residual activity in assay [1] is 123%; in assay [2], 77.1%.
The corresponding values for `O=C1Nc2cc(Br)ccc2/C1=C1/Nc2ccccc2/C1=N\OCCN1CCNCC1` are 64.7% and 76.2%.
The matching figures for `O=C1Nc2c(Br)cccc2/C1=C1/Nc2cc(C(=O)O)ccc2C1=O`: 105% and 80%.
As to `CC(C)c1ccc2c(c1)c(SC(C)(C)C)c(CC(C)(C)C(=O)O)n2Cc1ccc(Cl)cc1`, the inhibition result in assay [7] was “Active”.
Regarding `COc1ccc2c(c1)c(CC(=O)O)c(C)n2C(=O)c1ccc(Cl)cc1`, the inhibition result in [8] was “Active”.
`CC(c1cc2ccccc2s1)N(O)C(N)=O` (configuration not stated): in assay [1], the residual activity stood at 37.9%.
As for `CN(CCO/N=C1/C(=C2/C(=O)Nc3cc(Br)ccc32)Nc2ccccc21)CC(O)CO` (configuration not stated), the residual activity in assay [1] was 87%; in assay [2] it was 71.5%.
The corresponding values for `CC(=O)O/N=C1/C(=C2/C(=O)Nc3c(Br)cccc32)Nc2ccccc21` are 112% and 79.2%.
The matching figures for `O=C1Nc2cc(Br)ccc2/C1=C1/Nc2ccccc2/C1=N\OCCN1CCN(CCO)CC1`: 119% and 89.3%.
Turning to `O=C1Nc2c(F)cccc2/C1=C1/Nc2ccccc2/C1=N\O`, the values for the IC50 in assay [3], in [4] and in [5] were 3.7 µM, 3.3 µM and 5 µM, respectively. Also, the residual activity worked out at 50.4% in assay [1] and 58.1% in [2].
Take `CN1C(=O)/C(=C2\Nc3ccccc3\C2=N/O)c2cccc(Br)c21`: the outcome in assay [9] was inactive. The residual activity is 122% in assay [1] and 97.7% in assay [2].
In the case of `O=C1Nc2cc(Br)ccc2/C1=C1/Nc2ccccc2/C1=N\OCCN1CCCC1`, the figures for the residual activity in assay [1] and in assay [2] were 127% and 75.1%, respectively.
On to `O=Nc1c(-c2c(O)[nH]c3ccccc23)[nH]c2ccccc12` [INDIRUBIN-3-MONOXIME], for which the IC50 in [3] came out at 15 µM; in [4], 8.2 µM; in [10] it was 0.022 µM; in [5], 11.1 µM. In addition, the values for the residual activity in [1] and in assay [2] were 92.2% and 78.4%, respectively.
For `CN1CCN(CCO/N=C2/C(=C3/C(=O)Nc4cc(Br)ccc43)Nc3ccccc32)CC1`, the residual activity in assay [1] came out at 91.1%; in [2], 82.1%.
The corresponding values for `O=C1Nc2cc(Br)ccc2/C1=C1/Nc2ccccc2/C1=N\OCCO` are 81.5% and 88.3%.
The matching figures for `O=C1Nc2c(Br)cccc2/C1=C1/Nc2ccc(/C=N/O)cc2C1=O`: 95.1% and 80%.
Take `O=C1Nc2cc(Br)ccc2/C1=C1/Nc2ccccc2/C1=N\OCC(O)CO` (configuration not stated): the residual activity was found to be 77.7% in assay [1] and 58% in assay [2].
Take `CO/N=C1/C(=C2/C(=O)Nc3c(Br)cccc32)Nc2ccccc21`: the residual activity in [1] was determined as 120%; in assay [2], 82.9%.
The corresponding values for `O=Nc1c(-c2c(O)[nH]c3ccccc23)[nH]c2cc(Br)ccc12` are 111% and 43.9%.
